Screens deposited in PubChem by Broad Institute.
In the library only some 1.4% were active in any assay of this set; here they are far more common.
CAL PDZ FP-1 = CAL PDZ (human) peptide binding inhibition. 300,000 tested, 0.92% active. purified CAL PDZ, TMR-peptide fluorescence polarization, 1 h. AID 602252. inhibition, % at 24.9 µM. Q9HD26;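 active = mean inhibition of at least 30% with at least half of replicates also reaching 30%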;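 also: 0% = DMSO neutral control and 100% = excess unlabeled competitor peptide PRC23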
ARNT-TACC3 inh = disrupts binding between human ARNT and TACC3. inhibition, % at 9.99 µM. AlphaScreen His-ARNT PAS-B/GST-TACC3 binding, luminescence; TACC3 fragment carries E629A point mutation. Q9Y6A5. 390,000 tested, 0.66% active. AID 623870;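 active = mean inhibition of replicates at least 50% and at least half of replicates each reaching 50%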;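 also: 0% = complete ARNT plus TACC3 wells and 100% = ARNT alone without TACC3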
DYRK1A inh = inhibitors of rat Dyrk1A kinase; ADP-Glo luminescence, NFATc1 peptide; 310,000 tested, 0.43% active; AID 504441; Q63470; inhibition, % at 12.5 µM; in the data active = inhibition above about 50%;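 also: plate controls were vehicle with enzyme for no effect and no enzyme for full effect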
CAL PDZ FP-2 = human CAL PDZ-peptide interaction inhibition. Q9HD26. purified CAL PDZ, TMR-peptide fluorescence polarization, 1 h. inhibition, % at 20 µM. 330,000 tested, 0.02% active. AID 504414;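 active = highest replicate inhibition of at least 40%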;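 also: plate controls were DMSO neutral control wells for no effect and unlabeled competitor peptide control wells for full effect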
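Material: tagged CAL PDZ protein CerCALP, purified; buffer or medium: sodium phosphate/NaCl buffer pH 7.4 with TCEP, IgG, Thesit; also added: fluorescent TMR peptide probe; schedule: 1 h incubation at room temperature before polarization reading; technique: fluorescence polarization from S- and P-plane intensities, G-factor corrected; control set: unlabelled peptide and DMSO controls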
ADP-Glo artifact = counter-screen for Dyrk1A inhibitors: ADP-Glo luciferase artifacts; shares compounds with DYRK1A inh; ADP-Glo luciferase artifact assay, no Dyrk1A, luminescence; AC50, µM (series often up to 12 µM), inactives show at the highest dose activity change, negative = inhibition; 1,300 tested, under 10 active;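 active = fitted half-maximal dose AC50 no more than ten times the top valid tested dose, with luminescence dropping as dose rises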
Starred values were filed as active, the others as inactive; . = no result shown.

SMILES	CAL PDZ FP-1	ARNT-TACC3 inh	DYRK1A inh	CAL PDZ FP-2	ADP-Glo artifact
COC(=O)C1=C(C(=O)OC)C(c2cc(Br)ccc2O)c2sc(=O)[nH]c2S1 (configuration not stated)	-1	0	63*	-1	9%
O=C1C=C(Nc2ccccc2C(=O)O)c2ccccc2C1=O	76*	36	56*	2	9%
COc1ccc(NC(=O)N(C)C[C@H]2Oc3c(NS(=O)(=O)c4cccs4)cccc3C(=O)N([C@@H](C)CO)C[C@@H]2C)cc1	0	-7	55*	0	3%
O=C(Nc1ccc2cn[nH]c2c1)c1c(Cl)cccc1Cl	-3	0	51*	-1	10%
COc1ccc(N2C(=O)C3CCCN3C2c2cc(OC)c(OC)c(OC)c2)cc1 (configuration not stated)	.	25	62*	-1	9%
Cc1ccc(CCNC(=O)C2CCN(S(=O)(=O)c3cccc4nonc34)CC2)cc1	0	16	57*	1	11%
C[C@H](CO)N1C[C@H](C)[C@@H](CN(C)S(=O)(=O)c2cn(C)cn2)Oc2ccc(NC(=O)CCCN(C)C)cc2C1=O	.	-5	.	.	.
COc1cccc(/C=N/n2c(C3CCCCC3)n[nH]c2=S)c1O	-1	-1	53*	-1	11%
Cc1ccc(-c2csc3ncnc(SCC(=O)O)c23)cc1	-5	-5	76*	-2	9%
C[C@@H]1CN([C@@H](C)CO)C(=O)c2cc(NS(=O)(=O)c3ccc(F)cc3)ccc2O[C@@H](C)CCCCO[C@H]1CN(C)S(=O)(=O)c1cccs1	.	0	.	.	.
COc1cc(C2N(c3ccc(Cl)cc3)C(=O)C3CCCN32)cc(OC)c1OC (configuration not stated)	-3	.	7	-1	.
O=C(C1CCCO1)N1CCN(C(=S)Nc2cccc(F)c2)CC1 (configuration not stated)	1	-20	-2	0	.
Nc1cc2ccncc2c2ccccc12	-5	-3	73*	-1	9%
CCC(C)NC(=O)C1CCC(=O)N(c2ccc3c(c2)OCO3)C1c1ccc(OC)cc1 (configuration not stated)	.	-4	0	0	.
O=C(N/N=C/c1ccc(F)c(F)c1)c1cc2c(s1)-c1ccccc1CC2	-2	-5	0	0	.
C1COC(NC(C2CC2)C2CC2)=N1	-2	-14	-9	-1	.
Oc1ccccc1-c1cc(-c2ccccc2)n[nH]1	4	-1	21	-2	.
C/C(CC(=O)Nc1ccc(Cl)cc1Cl)=N\NC(=O)C(=O)N1CCCC1	-2	-8	-10	-2	.
C[C@H](CO)N1C[C@H](C)[C@@H](CN(C)C(=O)Nc2ccccc2)OCCCC[C@H](C)Oc2ccc(NS(C)(=O)=O)cc2C1=O	.	-4	.	.	.
Cc1cc(C(=O)CSc2nn(-c3ccccc3)c(=S)s2)c(C)n1Cc1ccco1	1	-5	57*	-1	5%
Cc1ccc(Cl)cc1NC(=O)COC(=O)CN1C(=O)C2CCCCC2C1=O (configuration not stated)	.	6	-1	0	.
CC1CCN(c2ncnc3nc[nH]c23)CC1	.	0	81*	0	8%
O=C(NC1CCCCCCC1)c1cc([N+](=O)[O-])ccc1Cl	-15	-2	6	.	.
CC(=O)N(C)C[C@H]1Oc2cc(C#Cc3ccncc3)ccc2S(=O)(=O)N([C@H](C)CO)C[C@H]1C	.	-2	.	.	.
COc1cc2c(c(OCC(=O)NC(C)C)c1)C(=O)O[C@@H](C)CCCC(=O)CCCCC2	-24	2	1	-1	.
SMILES	CAL PDZ FP-1	ARNT-TACC3 inh	DYRK1A inh	CAL PDZ FP-2	ADP-Glo artifact
C[C@H](NC(=O)C[C@@H]1CC[C@H](NC(=O)Cc2ccccn2)[C@H](CO)O1)c1ccccc1	.	-22	.	.	.
COc1ccc2nc3cc(Cl)ccc3c(Nc3ccc(O)c(CN4CCN(C)CC4)c3)c2c1	-3	30	62*	6	9%
COC(=O)CSC(C(=O)Nc1ccc(C)c(C)c1)c1ccccc1 (configuration not stated)	-3	-7	6	-2	.
O=C(Nc1ccc2cn[nH]c2c1)c1ccccc1F	85*	-9	54*	-1	10%
O=C(C[C@H]1C[C@@H]2c3cc(NC(=O)C4CCC4)ccc3O[C@@H]2[C@H](CO)O1)NCC(F)(F)F	.	-8	.	.	.
CC(C)(C)NC(=O)C(=O)NC(=O)c1c(F)cccc1Cl	.	.	63*	1	9%
Nc1cc2c([N+](=O)[O-])cccc2o1	2	5	60*	-2	8%
CCN1CCN(Cc2ccc(NC(=O)c3ccc(C)c(/C=C/c4cnc(Nc5cc(N6CCNCC6)nc(C)n5)cn4)c3)cc2C(F)(F)F)CC1	-10	5	52*	-9	8%
COc1ccccc1-n1c(SCC(N)=O)nnc1-c1ccccc1	0	-7	-1	-3	.
COc1ccc(Nc2ncnc3nc[nH]c23)cc1OC	.	6	50*	-1	7%
O=C(Nc1cccc(-c2nc3ncccc3o2)c1)c1cc2ccccc2o1	1	.	56*	-4	8%
CC[C@@](C)(NS(=O)(=O)OCC(Cl)(Cl)Cl)c1ccccc1	-4	-17	57*	0	6%
O=[N+]([O-])c1ccc(O)c(/C=N/n2c(-c3ccccc3)n[nH]c2=S)c1	-2	-6	57*	-1	7%
N#Cc1c(N)nc2c3c(sc(=N)c2c1N)NC(=O)CC3c1c(F)cccc1Cl (configuration not stated)	-6	2	67*	1	10%
CCCNC(=O)C[C@H]1CC[C@H]2[C@@H](COC[C@@H](O)CN2C(=O)Nc2c(C)noc2C)O1	.	13	.	.	.
COCCNC(=O)C[C@H]1CC[C@@H]2[C@H](COc3ccc(NC(=O)c4cnccn4)cc3C(=O)N2C)O1	.	-12	.	.	.
COc1ccc(NC(=S)N(CCc2c(C)[nH]c3ccccc23)Cc2cccnc2)cc1	.	3	60*	-2	9%
O=C1CCCC2=C1Sc1ccc(Cl)cc1N2	1	4	54*	1	9%
CC1(C)C=Cc2cc3ccc(=O)oc3cc2O1	-1	-2	59*	1	6%
CCCC(NC(=O)Cc1c(C)c2cc3c(C)c(C)oc3c(C)c2oc1=O)C(=O)N[C@@H](Cc1ccccc1)C(=O)O (some centres not stated)	-12	-2	6	-4	.
Nc1nc2ccc([N+](=O)[O-])cc2[nH]1	0	6	55*	0	7%
C[C@@H]1CCCCO[C@H](CN(C)C(=O)Cc2ccccc2)[C@@H](C)CN([C@H](C)CO)C(=O)c2cc(NC(=O)c3ccncc3)ccc2O1	.	-4	.	.	.
N/C(=N\NS(=O)(=O)c1ccccc1)c1ccccn1	6	67*	1	-1	.
O=C(O)c1[nH]c2ccc(Br)cc2c1CCN1C(=O)c2cccc([N+](=O)[O-])c2C1=O	.	-6	51*	-1	12%
O=C1c2ccccc2S(=O)(=O)N1Cc1nnc(-c2ccccc2Br)o1	1	11	59*	0	9%
COc1cccc(C(=O)c2sc(NC(C)C)nc2N)c1	-1	1	53*	0	7%
COc1ccc(NC(=O)Nc2ccc3c(c2)[C@@H]2C[C@@H](CC(=O)NCc4ccc5c(c4)OCO5)O[C@H](CO)[C@@H]2O3)cc1	.	-9	.	.	.
O=C(/C=C/c1ccccc1)Nc1nc(-c2ccncc2)cs1	6	.	72*	0	8%
Cc1ccc(S(=O)(=O)N[C@@H]2CC[C@H](CCNC(=O)C3CCCC3)O[C@H]2CO)cc1	.	3	.	.	.
